ChEMBL document CHEMBL1138270, “Antimycobacterial activities of novel 1-(cyclopropyl/tert-butyl/4-fluorophenyl)-1,4-dihydro- 6-nitro-4-oxo-7-(substituted secondary amino)-1,8-naphthyridine-3-carboxylic acid” (J Med Chem, 2007)
≈ marks a conversion by molar mass, not a printed value.

Assays:
[1] = system: Mycobacterium tuberculosis; assay: Antimycobacterial activity against Mycobacterium tuberculosis ATCC 35801 infected CD1 mouse assessed as lung bacterial count at 50 mg/kg, ip after 35 days post infection; format: functional; settings: route intraperitoneal
Method in brief: (§1)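 CD-1 mice were infected intravenously via the caudal vein with about 10⁷ viable M. tuberculosis ATCC 35801. Intraperitoneal treatment began 10 days after inoculation and ran for 10 days. At 35 days post-infection, spleens and right lungs were homogenized, serially diluted 10-fold and plated on 7H10 agar at 37 °C in ambient air for 4 weeks. Counts were compared with vehicle-treated controls and given as log CFU ± SEM.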

[2] = system: Mycolicibacterium smegmatis; assay: Antimicrobial activity against Mycobacterium smegmatis by agar dilution method; format: functional
Method in brief: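 Agar dilution against M. smegmatis ATCC 14468; MIC determined in duplicate.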

Mus musculus [3] = assay: Phototoxicity in Swiss Albino mouse assessed as ear erythema at 140 mg/kg, po after 24 hrs of irradiation; format: organism-based; set-up: dose 140 mg/kg, route oral; settings: in vivo
[4] = Inhibition of Mycobacterium smegmatis DNA gyrase supercoiling activity; set-up: species or system Mycolicibacterium smegmatis
Method in brief: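 Gyrase purified from M. smegmatis was preincubated with compound in DMSO (5% DMSO in reaction). 400 ng relaxed pUC18 was added in 35 mM Tris-HCl pH 7.5, 5 mM MgCl2, 25 mM K-glutamate, 2 mM spermidine, 2 mM ATP, BSA, tRNA and 5% glycerol, 1 h at 37 °C. Samples were heat-inactivated, run on 1% agarose in TAE, and ethidium-stained; IC50 was derived.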

Mus musculus [5] = assay: Phototoxicity in UV light irradiated Swiss Albino mouse assessed ear erythema at 140 mg/kg, po; format: organism-based; set-up: dose 140 mg/kg, route oral; settings: in vivo
[6] = system: Mycobacterium tuberculosis; assay: Antimycobacterial activity against Mycobacterium tuberculosis ATCC 35801 infected CD1 mouse assessed as spleen bacterial count at 50 mg/kg, ip after 35 days post infection; format: functional; settings: route intraperitoneal; method in brief: as §1
Mus musculus [7] = assay: Phototoxicity in Swiss Albino mouse assessed as ear erythema at 140 mg/kg, po after 48 hrs of irradiation; format: organism-based; set-up: dose 140 mg/kg, route oral; settings: in vivo
Mus musculus [8] = assay: Phototoxicity in Swiss Albino mouse assessed as ear erythema at 140 mg/kg, po after 4 hrs of irradiation; format: organism-based; set-up: dose 140 mg/kg, route oral; settings: in vivo
Mus musculus [9] = assay: Phototoxicity in Swiss Albino mouse assessed as ear erythema at 140 mg/kg, po after 96 hrs of irradiation; format: organism-based; set-up: dose 140 mg/kg, route oral; settings: in vivo
Mus musculus [10] = assay: Phototoxicity in Swiss Albino mouse assessed as ear erythema at 140 mg/kg, po after 72 hrs of irradiation; format: organism-based; set-up: dose 140 mg/kg, route oral; settings: in vivo
Mus musculus [11] = assay: Phototoxicity in Swiss Albino mouse assessed as ear thickness at 140 mg/kg, po after 48 hrs of irradiation; format: organism-based; set-up: dose 140 mg/kg, route oral; settings: in vivo
Method in brief: (§2)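 Female Swiss albino mice (~2 months, 20-25 g) were fasted ≥18 h and given 140 mg/kg orally by gavage; controls received 0.5% Na-CMC vehicle at 10 mL/kg. UVA started right after dosing, 4 h (~18 J/cm2). Ear thickness was measured before dosing and at 4, ~24, 48, 72 and 96 h, reported as mean of left and right ears ± SEM.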

[12] = system: Mycobacterium tuberculosis; assay: Antimycobacterial activity against Mycobacterium tuberculosis H37Rv by agar dilution method; format: functional
Method in brief: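 MIC was determined by agar dilution, in duplicate.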

Mus musculus [13] = assay: Phototoxicity in Swiss Albino mouse assessed as ear thickness at 140 mg/kg, po after 24 hrs of irradiation; format: organism-based; set-up: dose 140 mg/kg, route oral; settings: in vivo; method in brief: as §2
Mus musculus [14] = assay: Phototoxicity in Swiss Albino mouse assessed as ear thickness at 140 mg/kg, po after 96 hrs of irradiation; format: organism-based; set-up: dose 140 mg/kg, route oral; settings: in vivo; method in brief: as §2
Mus musculus [15] = assay: Phototoxicity in Swiss Albino mouse assessed as ear thickness at 140 mg/kg, po after 4 hrs of irradiation; format: organism-based; set-up: dose 140 mg/kg, route oral; settings: in vivo; method in brief: as §2
Mus musculus [16] = assay: Phototoxicity in Swiss Albino mouse assessed as ear thickness at 140 mg/kg, po after 72 hrs of irradiation; format: organism-based; set-up: dose 140 mg/kg, route oral; settings: in vivo; method in brief: as §2
Mus musculus [17] = assay: Phototoxicity in UV light irradiated Swiss Albino mouse assessed as ear thickness at 140 mg/kg, po; format: organism-based; set-up: dose 140 mg/kg, route oral; settings: in vivo; method in brief: as §2
Vero = assay: Cytotoxicity against Vero cells after 72 hrs by MTT assay; format: cell-based; settings: Chlorocebus sabaeus
Method in brief: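 Vero cells were exposed to serially diluted compound up to 62.5 µg/mL for 72 h. Viability was read by cellular conversion of MTT to formazan (CellTiter 96 non-radioactive proliferation assay), and IC50 was derived.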

Mus musculus [18] = assay: Toxicity in C57BL/6 mouse at 500 mg/kg; format: organism-based; set-up: dose 500 mg/kg; settings: in vivo
Method in brief: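 Maximum tolerated dose study in female C57BL/6 mice: single escalating doses of 100, 300 and 500 mg/kg, 3 mice/dose.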

[19] = system: Mycobacterium tuberculosis; assay: Antimycobacterial activity against Mycobacterium tuberculosis ATCC 35801 infected CD1 mouse assessed as lung bacterial count at 25 mg/kg, ip after 35 days post infection; format: functional; settings: route intraperitoneal; method in brief: as §1
[20] = system: Mycobacterium tuberculosis; assay: Antimycobacterial activity against Mycobacterium tuberculosis ATCC 35801 infected CD1 mouse assessed as spleen bacterial count at 25 mg/kg, ip after 35 days post infection; format: functional; settings: route intraperitoneal; method in brief: as §1

What does the source list for CC1(C)COCN1c1nc2c(cc1[N+](=O)[O-])c(=O)c(C(=O)O)cn2C(C)(C)C?
Log10 cfu [1]: 5.6; MIC [2]: 3.99 µM (≈ 1.56 µg/mL); Activity (Mus musculus [3]): Non-toxic; IC50 [4]: 256 µM; Activity (Mus musculus [5]): Non-toxic; Log10 cfu [6]: 5.13; Activity (Mus musculus [7]): Toxic; Activity (Mus musculus [8]): Non-toxic; Activity (Mus musculus [9]): Toxic; Activity (Mus musculus [10]): Toxic; Activity (Mus musculus [11]): 0.29 mm; MIC [12]: 0.1 µM (≈ 0.039 µg/mL); Activity (Mus musculus [13]): 0.26 mm; Activity (Mus musculus [14]): 0.3 mm; Activity (Mus musculus [15]): 0.28 mm; Activity (Mus musculus [16]): 0.3 mm; Activity (Mus musculus [17]): 0.24 mm; IC50 (Vero): > 160 µM; Activity (Mus musculus [18]): Non-toxic

With O=C(O)c1cn(-c2ccc(F)cc2)c2nc(N3CCSCC3)c([N+](=O)[O-])cc2c1=O as the compound, how does the MIC [2] read?
The MIC was 1.81 µM (≈ 0.779 µg/mL).

And the Activity (Mus musculus [3])?
The Activity was “Non-toxic”.

What about the IC50 [4] of the same compound?
The IC50 was over 232 µM.

What about the Activity (Mus musculus [5]) of the same compound?
Its Activity is “Non-toxic”.

What about the Activity (Mus musculus [7]) of the same compound?
The Activity was “Non-toxic”.

And the Activity (Mus musculus [8])?
Its Activity is “Non-toxic”.

And the Activity (Mus musculus [9])?
The Activity was “Non-toxic”.

And the Activity (Mus musculus [10])?
The Activity was “Non-toxic”.

What about the Activity (Mus musculus [11]) of the same compound?
Its Activity is 0.26 mm.

And the MIC [12]?
The MIC was 0.44 µM (≈ 0.189 µg/mL).

What about the Activity (Mus musculus [13]) of the same compound?
The Activity was 0.26 mm.

And the Activity (Mus musculus [14])?
The Activity was 0.29 mm.

What about the Activity (Mus musculus [15]) of the same compound?
The Activity was 0.27 mm.

And the Activity (Mus musculus [16])?
The Activity was 0.29 mm.

What about the Activity (Mus musculus [17]) of the same compound?
The Activity was 0.25 mm.

What about the IC50 (Vero) of the same compound?
The IC50 was 72.6 µM.

Which results are given for CC(C)(C)n1cc(C(=O)O)c(=O)c2cc([N+](=O)[O-])c(N3CCSCC3)nc21?
MIC [2]: 1.99 µM (≈ 0.781 µg/mL); Activity (Mus musculus [3]): Non-toxic; IC50 [4]: 102 µM; Activity (Mus musculus [5]): Non-toxic; Activity (Mus musculus [7]): Non-toxic; Activity (Mus musculus [8]): Non-toxic; Activity (Mus musculus [9]): Non-toxic; Activity (Mus musculus [10]): Non-toxic; Activity (Mus musculus [11]): 0.29 mm; MIC [12]: 0.99 µM (≈ 0.389 µg/mL); Activity (Mus musculus [13]): 0.28 mm; Activity (Mus musculus [14]): 0.32 mm; Activity (Mus musculus [15]): 0.28 mm; Activity (Mus musculus [16]): 0.3 mm; Activity (Mus musculus [17]): 0.27 mm; IC50 (Vero): 79.6 µM

What does the source list for CC1CN(c2nc3c(cc2[N+](=O)[O-])c(=O)c(C(=O)O)cn3-c2ccc(F)cc2)CC(C)O1 (stereo not given)?
MIC [2]: 1.79 µM (≈ 0.792 µg/mL); Activity (Mus musculus [3]): Non-toxic; IC50 [4]: 226 µM; Activity (Mus musculus [5]): Non-toxic; Activity (Mus musculus [7]): Non-toxic; Activity (Mus musculus [8]): Non-toxic; Activity (Mus musculus [9]): Non-toxic; Activity (Mus musculus [10]): Non-toxic; Activity (Mus musculus [11]): 0.27 mm; MIC [12]: 0.43 µM (≈ 0.19 µg/mL); Activity (Mus musculus [13]): 0.28 mm; Activity (Mus musculus [14]): 0.3 mm; Activity (Mus musculus [15]): 0.25 mm; Activity (Mus musculus [16]): 0.3 mm; Activity (Mus musculus [17]): 0.26 mm; IC50 (Vero): 141 µM

Which MIC [2] does the source give for O=C(O)c1cn2c(n1)CN(c1nc3c(cc1[N+](=O)[O-])c(=O)c(C(=O)O)cn3-c1ccc(F)cc1)CC2 here?
Its MIC is 1.58 µM (≈ 0.781 µg/mL).

What about the Activity (Mus musculus [3]) of the same compound?
The Activity was “Toxic”.

What about the IC50 [4] of the same compound?
Its IC50 is over 202 µM.

And the Activity (Mus musculus [5])?
The Activity was “Non-toxic”.

What about the Activity (Mus musculus [7]) of the same compound?
Its Activity is “Non-toxic”.

What about the Activity (Mus musculus [8]) of the same compound?
Its Activity is “Toxic”.

And the Activity (Mus musculus [9])?
Its Activity is “Non-toxic”.

And the Activity (Mus musculus [10])?
Its Activity is “Non-toxic”.

And the Activity (Mus musculus [11])?
The Activity was 0.32 mm.

What about the MIC [12] of the same compound?
Its MIC is 0.38 µM (≈ 0.188 µg/mL).

And the Activity (Mus musculus [13])?
Its Activity is 0.33 mm.

What about the Activity (Mus musculus [14]) of the same compound?
The Activity was 0.33 mm.

What about the Activity (Mus musculus [15]) of the same compound?
The Activity was 0.32 mm.

And the Activity (Mus musculus [16])?
The Activity was 0.33 mm.

And the Activity (Mus musculus [17])?
The Activity was 0.27 mm.

What about the IC50 (Vero) of the same compound?
The IC50 was over 126 µM.

For COc1c(N2CCNC(C)C2)c(F)cc2c(=O)c(C(=O)O)cn(C3CC3)c12 (stereo not given) [GATIFLOXACIN], which Log10 cfu [1] is on record?
Its Log10 cfu is 6.02.

And the MIC [2]?
The MIC was 2.08 µM (≈ 0.781 µg/mL).

And the Log10 cfu [6]?
Its Log10 cfu is 6.92.

And the MIC [12]?
Its MIC is 1.04 µM (≈ 0.39 µg/mL).

And the IC50 (Vero)?
Its IC50 is over 155 µM.

What does the source list for NNC(=O)c1ccncc1 [ISONIAZID]?
MIC [2]: 45.6 µM (≈ 6.25 µg/mL); MIC [12]: 0.36 µM (≈ 0.0494 µg/mL); Log10 cfu [19]: 5.86; Log10 cfu [20]: 4.71; IC50 (Vero): > 456 µM

With CCn1cc(C(=O)O)c(=O)c2cc(F)c(N3CCNC(C)C3)c(F)c21 (stereo not given) [LOMEFLOXACIN] as the compound, how does the Activity (Mus musculus [3]) read?
Its Activity is “Toxic”.

And the Activity (Mus musculus [5])?
Its Activity is “Toxic”.

What about the Activity (Mus musculus [7]) of the same compound?
Its Activity is “Toxic”.

What about the Activity (Mus musculus [8]) of the same compound?
Its Activity is “Toxic”.

And the Activity (Mus musculus [9])?
Its Activity is “Toxic”.

What about the Activity (Mus musculus [10]) of the same compound?
The Activity was “Toxic”.

And the Activity (Mus musculus [11])?
Its Activity is 0.53 mm.

And the Activity (Mus musculus [13])?
The Activity was 0.48 mm.

What about the Activity (Mus musculus [14]) of the same compound?
The Activity was 0.6 mm.

And the Activity (Mus musculus [15])?
Its Activity is 0.4 mm.

And the Activity (Mus musculus [16])?
The Activity was 0.64 mm.

And the Activity (Mus musculus [17])?
The Activity was 0.31 mm.
